Experimental data published in ChEMBL document CHEMBL3826914, “Selective photodepletion of malignant T cells in extracorporeal photopheresis with selenorhodamine photosensitizers” (Bioorg Med Chem, 2016).

Test system: not listed separately
Assay: Drug extrusion in SEB-stimulated human CD25 positive cells assessed as mean fluorescence intensity at 5 x 10^-8 M preincubated for 20 mins followed by growth in photosensitizer-free media for 30 mins by flow cytometric analysis relative to control
Conditions: 0.5 h, 0.05 µM; call rule not given here

Row | SMILES | Flu intensity
1 | CN1CCC(C)(C)c2cc3c(-c4ccc(C(=S)N5CCCCC5)s4)c4ccc(=[N+](C)C)cc-4[se]c3cc21.[Cl-] | 32200 a.u.
2 | CN1CCC(C)(C)c2cc3c(-c4ccc(C(=O)N5CCCCC5)s4)c4ccc(=[N+](C)C)cc-4[se]c3cc21.[Cl-] | 3110 a.u.

Test system: not listed separately
Assay: Drug uptake in SEB-stimulated human CD25 positive cells assessed as mean fluorescence intensity at 5 x 10^-8 M preincubated for 20 mins followed by growth in photosensitizer-free media for 30 mins by flow cytometric analysis relative to control
Conditions: 0.5 h, 0.05 µM

Row | SMILES | Flu intensity
3 | CN1CCC(C)(C)c2cc3c(-c4ccc(C(=S)N5CCCCC5)s4)c4ccc(=[N+](C)C)cc-4[se]c3cc21.[Cl-] | 45800 a.u.
4 | CN1CCC(C)(C)c2cc3c(-c4ccc(C(=O)N5CCCCC5)s4)c4ccc(=[N+](C)C)cc-4[se]c3cc21.[Cl-] | 5390 a.u.

Test system: HuT78
Conditions: human, hut78, 0.5 h, 0.075 µM

Row | SMILES | Flu intensity
5 | CN1CCC(C)(C)c2cc3c(-c4ccc(C(=S)N5CCCCC5)s4)c4ccc(=[N+](C)C)cc-4[se]c3cc21.[Cl-] | 39300 a.u.
6 | CN1CCC(C)(C)c2cc3c(-c4ccc(C(=O)N5CCCCC5)s4)c4ccc(=[N+](C)C)cc-4[se]c3cc21.[Cl-] | 15300 a.u.

Test system: HuT78
Conditions: human, hut78, 0.5 h, 0.075 µM
Remark: another data set of the same source

Row | SMILES | Flu intensity
7 | CN1CCC(C)(C)c2cc3c(-c4ccc(C(=S)N5CCCCC5)s4)c4ccc(=[N+](C)C)cc-4[se]c3cc21.[Cl-] | 37600 a.u.
8 | CN1CCC(C)(C)c2cc3c(-c4ccc(C(=O)N5CCCCC5)s4)c4ccc(=[N+](C)C)cc-4[se]c3cc21.[Cl-] | 5270 a.u.

Test system: not listed separately
Assay: Drug uptake in human HUT78 cell mitochondria by MTG-based bright field microscopic analysis
Assay type: ADME
Conditions: not given
Procedure, shortened: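 HUT-78 cells (5×10^5 in 0.5 mL medium) were incubated 15 min with 2×10^-7 M dye together with 5×10^-7 M MitoTracker Green. They were centrifuged and analysed by ImageStream imaging flow cytometry, with MTG excited at 488 nm (480–560 nm channel) and dye excited at 561 nm (642–745 nm channel). Colocalisation was given as the bright detail similarity score, mean ± SD over cells.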

Row | SMILES | Drug uptake
9 | CN1CCC(C)(C)c2cc3c(-c4ccc(C(=S)N5CCCCC5)s4)c4ccc(=[N+](C)C)cc-4[se]c3cc21.[Cl-] | Active
10 | CN1CCC(C)(C)c2cc3c(-c4ccc(C(=O)N5CCCCC5)s4)c4ccc(=[N+](C)C)cc-4[se]c3cc21.[Cl-] | Active

Test system: not listed separately
Assay: Drug extrusion in SEB-stimulated human CD25 negative cells assessed as mean fluorescence intensity at 5 x 10^-8 M preincubated for 20 mins followed by growth in photosensitizer-free media for 30 mins by flow cytometric analysis relative to control
Conditions: 0.5 h, 0.05 µM

Row | SMILES | Flu intensity
11 | CN1CCC(C)(C)c2cc3c(-c4ccc(C(=S)N5CCCCC5)s4)c4ccc(=[N+](C)C)cc-4[se]c3cc21.[Cl-] | 4800 a.u.
12 | CN1CCC(C)(C)c2cc3c(-c4ccc(C(=O)N5CCCCC5)s4)c4ccc(=[N+](C)C)cc-4[se]c3cc21.[Cl-] | 270 a.u.

Test system: not listed separately
Assay: Drug uptake in SEB-stimulated human CD25 negative cells assessed as mean fluorescence intensity at 5 x 10^-8 M preincubated for 20 mins followed by growth in photosensitizer-free media for 30 mins by flow cytometric analysis relative to control
Conditions: 0.5 h, 0.05 µM

Row | SMILES | Flu intensity
13 | CN1CCC(C)(C)c2cc3c(-c4ccc(C(=S)N5CCCCC5)s4)c4ccc(=[N+](C)C)cc-4[se]c3cc21.[Cl-] | 10500 a.u.
14 | CN1CCC(C)(C)c2cc3c(-c4ccc(C(=O)N5CCCCC5)s4)c4ccc(=[N+](C)C)cc-4[se]c3cc21.[Cl-] | 900 a.u.
